From paper PMC5628144 (Phytotherapy research : PTR, 2017)
Values joined by “and” are separate entries in the source; they are usually repeats but may differ in a detail not shown here. Identical values can stand only once.

Key:
[1] = system: MDA-MB-231 breast cancer cells; experiment: MTT cell proliferation assay, HGF-induced, MDA-MB-231; format: cell-based, human; conditions: 48 h
Procedure, shortened: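 MDA-MB-231 cells were seeded at 1×10⁴/well (6 wells/group) in RPMI-1640 with 10% FBS overnight. They were PBS-washed and treated for 48 h at 37°C in serum-free RPMI with 40 ng/mL HGF and 10 or 40 µM test compound, or DMSO vehicle. MTT 1 mg mL⁻¹ for 4 h, DMSO solubilisation, A570. Cell number came from a standard curve, and % survival was taken relative to DMSO wells.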

[2] = molecular target: c-Met kinase (Homo sapiens, UniProt P08581); experiment: Cell-free Z'-LYTE kinase assay, c-Met phosphorylation inhibition; format: biochemical; conditions: for % c-Met Inhibition using Cell-Free assay (5 µM dose): single 5 µM dose; for IC50: read-out: c-Met phosphorylation inhibitory IC50, various doses
Chain of c-Met kinase (P08581 1078-1345 limits assumed): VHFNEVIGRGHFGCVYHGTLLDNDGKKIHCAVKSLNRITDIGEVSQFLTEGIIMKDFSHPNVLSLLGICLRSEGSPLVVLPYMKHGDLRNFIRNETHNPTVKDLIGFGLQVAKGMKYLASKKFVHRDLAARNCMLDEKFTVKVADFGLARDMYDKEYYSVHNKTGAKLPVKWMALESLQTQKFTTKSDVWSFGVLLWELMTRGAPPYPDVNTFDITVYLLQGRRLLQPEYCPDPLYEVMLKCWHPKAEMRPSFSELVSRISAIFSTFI
Procedure, shortened: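 Purified c-Met kinase domain, pre-phosphorylated in vitro, in a Z'-LYTE Tyr6 peptide kit. Reactions held kinase buffer, 200 µM ATP, 4 µM Tyr6 peptide, 2500 ng mL⁻¹ c-Met and test compound, run 1 h at rt. Protease development solution then added for 1 h. Read-out was the 445/520 nm fluorescence ratio. Screen at 5 µM, then various doses, N=3/dose. IC50 from non-linear regression.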

[3] = system: BT-474 breast cancer cells; experiment: MTT cell proliferation assay, HGF-induced, BT-474; format: cell-based, human; conditions: BT-474, various doses
Procedure, shortened: (§1)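 MDA-MB-468, MCF-7 or BT-474 cells were seeded at 1×10⁴/well (6 wells/group) in RPMI-1640 with 10% FBS and left overnight at 37°C, 5% CO₂. After a PBS wash they got serum-free RPMI with 40 ng/mL HGF plus test compound at various doses, or DMSO (≤0.1%), for 48 h. MTT (1 mg mL⁻¹) for 4 h, formazan dissolved in DMSO, A570. IC50 by non-linear regression.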

[4] = system: MDA-MB-468 breast cancer cells; experiment: MTT cell proliferation assay, HGF-induced, MDA-MB-468; format: cell-based, human; conditions: MDA-MB-468, various doses
Procedure, shortened: as §1

[5] = system: MCF-7 breast cancer cells; experiment: MTT cell proliferation assay, HGF-induced, MCF-7; format: cell-based, human; conditions: MCF-7, various doses
Procedure, shortened: as §1

[6] = system: MDA-MB-231 cells; experiment: Wound-healing scratch assay; format: cell-based, human; conditions: read-out: IC50, HGF-induced cell migration; WHA, MDA-MB-231, 24 h, 40 ng/mL HGF
Procedure, shortened: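 Scratch wounds were made with a pipette tip in overnight confluent MDA-MB-231 monolayers, then rinsed with PBS and RPMI. Test compound at various doses in serum-free medium with 40 ng/mL HGF, in triplicate, for 24 h. Cells were fixed and Giemsa-stained, and wound width measured at 0 and 24 h. % migration calculated against DMSO-treated wells, with IC50 by non-linear regression. Oleocanthal 10 µM was the positive control.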

Row | % c-Met Inhibition using Cell-Free assay (5 µM dose) [2] [%] | Molecule | % Survival Inhibition ([1]; 10 µM) | % Survival Inhibition ([1]; 40 µM) | HGF-induced proliferation [3] | HGF-induced proliferation [4] | HGF-induced proliferation [5] | IC50 [6] [µM] | IC50 [2] [µM]
1 | 10.9 | 6-O-α-L-(3″-O-trans-p-coumaroyl-4″-O-trans-caffeoyl)-rhamnopyrano-sylcatalpol [Compound 3] | 27% | 30% | – | – | – | – | –
2 | – | C[C@@H]1O[C@@H](OC(=O)/C=C/c2ccc(O)cc2)[C@H](OC(=O)/C=C/c2ccc(O)c(O)c2)[C@H](O)[C@H]1O (relative stereo) [Compound 9, 1-O-trans-p-coumaroyl-2-O-trans-caffeoyl-α-L-rhamnopyranose] | 50% and 51.3% | 80% and 79.3% | dose-dependent suppression | dose-dependent suppression | dose-dependent suppression | 0.98 | 2.5
3 | 0 | premnoside B [Compound 6] | 10% | 13% | – | – | – | – | –
4 | 0 | premnoside C [Compound 7] | 13% | 18% | – | – | – | – | –
5 | 0 | premnoside E [Compound 4] | – | 7% | – | – | – | – | –
6 | 0 | premnoside G [Compound 5] | – | 20% | – | – | – | – | –

Row | Molecule | % c-Met Inhibition using Cell-Free assay (5 µM dose) [2] [%] | % Survival Inhibition ([1]; 10 µM) | % Survival Inhibition ([1]; 40 µM) | HGF-induced proliferation [3] | HGF-induced proliferation [4] | HGF-induced proliferation [5] | IC50 [6] [µM] | IC50 [2] [µM]
7 | C[C@@H]1O[C@@H](O[C@H]2[C@@H]3C=CO[C@@H](O[C@@H]4O[C@H](CO)[C@@H](O)[C@H](O)[C@H]4O)[C@@H]3[C@@]3(CO)O[C@@H]23)[C@H](O)[C@H](OC(=O)/C=C/c2ccc(O)cc2)[C@H]1OC(=O)/C=C/c1ccc(O)cc1 (relative stereo) [Compound 1, 6-O-α-L-(3″,4″-di-O-trans-p-coumaroyl) rhamnopyranosylcatalpol] | 0 | – | 26% | – | – | – | – | –
8 | C[C@@H]1O[C@@H](OC(=O)/C=C/c2ccc(O)cc2)[C@H](O)[C@H](OC(=O)/C=C/c2ccc(O)c(O)c2)[C@H]1O (relative stereo) [Compound 10, 1-O-trans-p-coumaroyl-3-O-trans-caffeoyl-α-L-rhamnopyranose] | 38.8 | 28% and 28.2% | 49% and 49.2% | – | – | – | 8.1 | 12.7
9 | COc1ccc(C=CC(=O)OC2C(C)OC(OC3C4C=COC(OC5OC(CO)C(O)C(O)C5O)C4C4(CO)OC34)C(O)C2OC(=O)C=Cc2ccc(OC)cc2)cc1 [Compound 2, 6-O-α-L-(3″,4″-di-O-trans-p-methoxycinnamoyl)-rhamnopyranosylcatalpol] | 0 | – | 17% | – | – | – | – | –
10 | COc1ccc(/C=C/C(=O)O[C@@H]2[C@@H](O)[C@@H](O)[C@H](O[C@H]3[C@@H]4C=CO[C@@H](O[C@@H]5O[C@H](CO)[C@@H](O)[C@H](O)[C@H]5O)[C@@H]4[C@@]4(CO)O[C@@H]34)O[C@H]2C)cc1 [Compound 8, 6-O-α-L-(4”-O-p-methoxycinnamoyl) rhamnopyranosylcatalpol] | 56.7 | 32% | 61% and 61.3% | – | – | – | 13.5 | 6.9
